From ChEMBL document CHEMBL3102754, “3D-QSAR study of adamantyl N-benzylbenzamides as melanogenesis inhibitors” (Bioorg Med Chem Lett, 2014)

These molecules were tested on B16 (assay: Antimelanogenic activity in mouse B16 cells after 4 days by spectrophotometry). Conditions: B16, 96 h.
Type: functional, cell-based
Method in brief: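 Cells seeded at 2 × 10^5 cells/mL and treated in triplicate, with medium changed daily. After 4 d of culture, cells lysed in 1 N NaOH and crude extract transferred for melanin content reading.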

Row | SMILES | IC50 [µM]
1 | O=C(NCc1ccc(O)cc1O)c1cc(C23CC4CC(CC(C4)C2)C3)c(O)cc1O | 1.2
2 | O=C(NCc1ccc(O)c(O)c1)c1ccc(O)cc1O | 8
3 | COc1cc(CNC(=O)c2cc(C34CC5CC(CC(C5)C3)C4)c(O)cc2O)cc(OC)c1 | 2.57
4 | COc1ccc(C(=O)NCCc2ccc(O)cc2)c(O)c1 | 5
5 | O=C(NCCc1ccc(O)cc1)c1cc(C23CC4CC(CC(C4)C2)C3)c(O)cc1O | 1.1
6 | COc1ccc(C(=O)NCCc2ccc(O)cc2)c(OC)c1 | 27
7 | O=C(NCc1ccc(O)c(O)c1)c1ccc(O)cc1 | 55
8 | COc1ccc(CNC(=O)c2cc(C34CC5CC(CC(C5)C3)C4)c(O)cc2O)c(O)c1 | 5.71
9 | COc1ccc(C(=O)NCCc2ccc(O)c(O)c2)cc1 | 23
10 | COc1ccccc1CNC(=O)c1cc(C23CC4CC(CC(C4)C2)C3)c(O)cc1O | 2.31
11 | O=C(NCc1ccc(O)c(O)c1)c1cc(C23CC4CC(CC(C4)C2)C3)c(O)cc1O | 2.5
12 | O=C(NCCc1ccc(O)c(O)c1)c1cc(C23CC4CC(CC(C4)C2)C3)c(O)cc1O | 4.33
13 | O=C(NCc1cc(O)ccc1O)c1ccc(O)cc1O | 24.2
14 | O=C(NCc1cc(O)ccc1O)c1cc(C23CC4CC(CC(C4)C2)C3)c(O)cc1O | 0.729
15 | COc1ccc(C(=O)NCc2ccc(O)c(O)c2)c(OC)c1 | 8.99
16 | COc1ccc(C(=O)NCc2ccc(O)c(O)c2)cc1 | 10
17 | COc1ccc(C(=O)NCc2ccc(O)c(O)c2)c(O)c1 | 8
18 | O=C(NCCc1ccc(O)c(O)c1)c1ccc(O)cc1 | 75
19 | COc1cc(O)c(C(=O)NCCc2ccc(O)c(O)c2)cc1C12CC3CC(CC(C3)C1)C2 | 1.25
20 | COc1ccc(C(=O)NCCc2ccc(O)c(O)c2)c(OC)c1 | 11

More lines, now with the values ahead:

Row | IC50 [µM] | SMILES
21 | 0.899 | O=C(NCc1ccc(O)cc1O)c1ccc(O)c(C23CC4CC(CC(C4)C2)C3)c1
22 | 1.4 | COc1ccc(C(=O)NCc2ccc(O)cc2O)cc1C12CC3CC(CC(C3)C1)C2
23 | 3.69 | COc1ccc(CNC(=O)c2cc(C34CC5CC(CC(C5)C3)C4)c(O)cc2O)c(OC)c1
24 | 1.23 | O=C(NCc1ccc(O)cc1)c1cc(C23CC4CC(CC(C4)C2)C3)c(O)cc1O
25 | 3.41 | COc1ccc(C(=O)NCCc2ccc(O)cc2)cc1C12CC3CC(CC(C3)C1)C2
26 | 4.44 | COc1cc(CNC(=O)c2ccc(O)c(C34CC5CC(CC(C5)C3)C4)c2)cc(OC)c1
27 | 2.57 | O=C(NCc1ccc(O)c(O)c1)c1ccc(O)c(C23CC4CC(CC(C4)C2)C3)c1
28 | 2.33 | COc1ccc(C(=O)NCCc2ccc(O)c(O)c2)cc1C12CC3CC(CC(C3)C1)C2
29 | 4.08 | COc1ccc(CCNC(=O)c2cc(C34CC5CC(CC(C5)C3)C4)c(O)cc2O)cc1OC
30 | 2.94 | COc1cc(CNC(=O)c2cc(C34CC5CC(CC(C5)C3)C4)c(O)cc2O)cc(OC)c1OC
31 | 3.81 | COc1ccc(CNC(=O)c2cc(C34CC5CC(CC(C5)C3)C4)c(O)cc2O)cc1OC
32 | 4.5 | COc1ccc(CCNC(=O)c2ccc(OC)c(C34CC5CC(CC(C5)C3)C4)c2)cc1OC
33 | 3.86 | COc1ccc(CNC(=O)c2ccc(O)c(C34CC5CC(CC(C5)C3)C4)c2)cc1OC
34 | 5.41 | COc1ccc(OC)c(CNC(=O)c2ccc(O)c(C34CC5CC(CC(C5)C3)C4)c2)c1
35 | 5 | COc1ccc(CNC(=O)c2ccc(OC)c(C34CC5CC(CC(C5)C3)C4)c2)cc1OC
36 | 5.02 | COc1cc(CNC(=O)c2ccc(OC)c(C34CC5CC(CC(C5)C3)C4)c2)cc(OC)c1
37 | 3.14 | COc1ccc(OC)c(CNC(=O)c2ccc(OC)c(C34CC5CC(CC(C5)C3)C4)c2)c1
38 | 2.09 | O=C(NCCc1ccc(O)c(O)c1)c1ccc(O)c(C23CC4CC(CC(C4)C2)C3)c1
39 | 4.1 | COc1ccc(OC)c(CNC(=O)c2cc(C34CC5CC(CC(C5)C3)C4)c(O)cc2O)c1
40 | 2.23 | COc1ccc(C(=O)NCc2ccc(O)c(O)c2)cc1C12CC3CC(CC(C3)C1)C2
41 | 1.2 | COc1cc(OC)c(C23CC4CC(CC(C4)C2)C3)cc1C(=O)NCCc1ccc(O)cc1
42 | 1.29 | COc1cc(O)c(C(=O)NCc2ccc(O)c(O)c2)cc1C12CC3CC(CC(C3)C1)C2
43 | 1.92 | COc1cc(O)c(C(=O)NCCc2ccc(O)cc2)cc1C12CC3CC(CC(C3)C1)C2
